{"source": "ChEMBL document CHEMBL1129569", "about": "“Synthesis and anticonvulsant activities of N-Benzyl-2-acetamidopropionamide derivatives” (J Med Chem, 1996)", "key": {"[1]": {"assay": "(§1) Neurotoxic toxicity was evaluated by rotarod test after intraperitoneal administration", "assay_type": "organism-based", "details": "mouse, in vivo, ip", "in_short": "(§2)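 Mice, ip, in 0.5% methylcellulose suspension. Impairment was defined as failure to stay balanced for 1 min on a 1 in. knurled rod turning at 6 rpm, in each of three successive trials.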"}, "Mus musculus [2]": {"system": "Mus musculus", "assay": "Effective dose against maximal electroshock seizure in mice after intraperitoneal administration", "assay_type": "functional", "in_short": "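Mice, ip; compounds suspended in 0.5% (w/v) methylcellulose in water, 0.01 mL/g body weight. Butacaine-containing saline electrolyte was dropped on the eyes, then corneal electrodes delivered 60-cycle AC, 50 mA, 0.2 s. The endpoint was abolition of hindlimb tonic extension.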"}, "[3]": {"assay": "Protective index between TD50/MES ED50 when administered intraperitoneally to mouse", "assay_type": "ADME, organism-based", "details": "in vivo, ip, read-out: PI"}, "[4]": {"assay": "Neurotoxic toxicity in mice was evaluated by rotarod test after intraperitoneal administration", "assay_type": "organism-based", "details": "mouse, in vivo, ip", "in_short": "as §2"}, "Rattus norvegicus": {"system": "Rattus norvegicus", "assay": "Effective dose against maximal electroshock seizure in rat after oral administration", "assay_type": "functional", "in_short": "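Male Sprague Dawley rats dosed orally with a suspension in 0.5% (w/v) methylcellulose in water. After anaesthetic electrolyte eye drops, corneal 60-cycle AC was applied at 150 mA for 0.2 s. Protection meant abolition of hindlimb tonic extensor.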"}, "[5]": {"assay": "Protective index between TD50/MES ED50 when administered intraperitoneally to mice", "assay_type": "ADME, organism-based", "details": "mouse, in vivo, ip; read-out: PI"}, "[6]": {"assay": "Neurotoxic toxicity was evaluated by rotarod test after intraperitoneal administration determined from horizontal screen test", "assay_type": "organism-based", "details": "mouse, in vivo, ip"}, "Mus musculus [7]": {"system": "Mus musculus", "assay": "as §1", "assay_type": "organism-based", "details": "in vivo, ip", "in_short": "as §2"}, "[8]": {"assay": "Protective index between TD50/MES ED50 when administered orally to rat", "assay_type": "ADME, organism-based", "details": "in vivo, po, read-out: PI", "in_short": "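Rats, oral. PI = TD50 (ataxia, gait and placing-response assessment) / MES ED50 (150 mA, 0.2 s corneal shock), with both taken at the time of peak effect.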"}, "[9]": {"assay": "Neurotoxic toxicity against Rat was evaluated by rotarod test afte oral administration", "assay_type": "organism-based", "details": "in vivo"}, "[10]": {"assay": "Neurotoxic toxicity against Rat was evaluated by rotarod test afte oral administration <250", "assay_type": "organism-based", "details": "in vivo"}, "[11]": {"details": "Mus musculus, ip, read-out: ED50"}}, "note": "Where “and” joins values, the source holds several entries; their conditions need not be identical. Equal values may be shown once.", "data": [{"smiles": "CC(=O)NC(CI)C(=O)NCc1ccccc1", "note": "(centres undefined)", "values": [{"measurement": "TD50", "setting": "[1]", "value": 300, "unit": "mg/kg"}]}, {"smiles": "CC(=O)N[C@H](CO)C(=O)NCc1ccccc1", "values": [{"measurement": "ED50", "setting": "Mus musculus [2]; [11]", "value": 53, "unit": "mg/kg"}, {"measurement": "selectivity ratio", "setting": "[3]", "value": "> 9.4"}, {"measurement": "TD50", "setting": "[4]", "value": "> 500", "unit": "mg/kg"}]}, {"smiles": "CCCC(CCC)C(=O)O", "note": "[VALPROIC ACID]", "values": [{"measurement": "ED50", "setting": "Mus musculus [2]; [11]", "value": 290, "unit": "mg/kg"}, {"measurement": "ED50", "setting": "Rattus norvegicus", "value": 400, "unit": "mg/kg"}]}, {"smiles": "CON(C)C(NC(C)=O)C(=O)NCc1ccccc1", "note": "(centres undefined)", "values": [{"measurement": "ED50", "setting": "Mus musculus [2]; [11]", "value": 6.7, "unit": "mg/kg"}, {"measurement": "selectivity ratio", "setting": "[5]", "value": 7.6}, {"measurement": "TD50", "setting": "[6]", "value": 51, "unit": "mg/kg"}]}, {"smiles": "CNCC(NC(C)=O)C(=O)NCc1ccccc1", "note": "(centres undefined)", "values": [{"measurement": "ED50", "setting": "Mus musculus [2]", "value": "<300 mg/kg and >100 mg/kg"}, {"measurement": "TD50", "setting": "Mus musculus [7]", "value": "< 300 mg/kg and > 100 mg/kg"}]}, {"smiles": "CCNCC(NC(C)=O)C(=O)NCc1ccccc1", "note": "(centres undefined)", "values": [{"measurement": "ED50", "setting": "Mus musculus [2]; [11]", "value": "> 100", "unit": "mg/kg"}, {"measurement": "TD50", "setting": "[1]", "value": 100, "unit": "mg/kg"}]}, {"smiles": "CC(=O)NC(CN)C(=O)NCc1ccccc1", "note": "(centres undefined)", "values": [{"measurement": "ED50", "setting": "Mus musculus [2]; [11]", "value": "> 100", "unit": "mg/kg"}, {"measurement": "TD50", "setting": "[1]", "value": "> 100", "unit": "mg/kg"}]}, {"smiles": "CC(=O)NC(NO)C(=O)NCc1ccccc1", "note": "(centres undefined)", "values": [{"measurement": "ED50", "setting": "Mus musculus [2]; [11]", "value": 100, "unit": "mg/kg"}]}, {"smiles": "CC(=O)N[C@H](C)C(=O)NCc1ccccc1", "values": [{"measurement": "ED50", "setting": "Mus musculus [2]; [11]", "value": 55, "unit": "mg/kg"}, {"measurement": "selectivity ratio", "setting": "[5]", "value": 3.9}, {"measurement": "ED50", "setting": "Rattus norvegicus", "value": 28, "unit": "mg/kg"}, {"measurement": "selectivity ratio", "setting": "[8]", "value": "> 36"}]}, {"smiles": "COC[C@H](NC(C)=O)C(=O)NCc1ccccc1", "values": [{"measurement": "ED50", "setting": "Mus musculus [2]", "value": ">100 mg/kg and <300 mg/kg"}, {"measurement": "TD50", "setting": "[4]", "value": "> 300", "unit": "mg/kg"}, {"measurement": "ED50", "setting": "Rattus norvegicus", "value": "> 30", "unit": "mg/kg"}, {"measurement": "TD50", "setting": "[9]", "value": "> 30", "unit": "mg/kg"}]}, {"smiles": "CONC(NC(C)=O)C(=O)NCc1ccccc1", "note": "(centres undefined)", "values": [{"measurement": "ED50", "setting": "Mus musculus [2]; [11]", "value": 6.2, "unit": "mg/kg"}, {"measurement": "selectivity ratio", "setting": "[5]", "value": 7.4}]}, {"smiles": "CC(=O)N[C@@H](C)C(=O)NCc1ccccc1", "values": [{"measurement": "selectivity ratio", "setting": "[5]", "value": 1.5}]}, {"smiles": "CC(=O)NC(CN1CCOCC1)C(=O)NCc1ccccc1", "note": "(centres undefined)", "values": [{"measurement": "ED50", "setting": "Mus musculus [2]", "value": "<300 mg/kg and >100 mg/kg"}, {"measurement": "TD50", "setting": "[1]", "value": "> 300", "unit": "mg/kg"}]}, {"smiles": "CSCC(NC(C)=O)C(=O)NCc1ccccc1", "note": "(centres undefined)", "values": [{"measurement": "TD50", "setting": "Mus musculus [7]", "value": "< 300 mg/kg and > 100 mg/kg"}]}, {"smiles": "COC[C@@H](NC(C)=O)C(=O)NCc1ccccc1", "note": "[LACOSAMIDE]", "values": [{"measurement": "TD50", "setting": "[9]", "value": "> 500", "unit": "mg/kg"}]}, {"smiles": "COC[C@@H](NC(C)=O)C(=O)NCc1ccc(F)cc1", "values": [{"measurement": "ED50", "setting": "Mus musculus [2]; [11]", "value": 4.2, "unit": "mg/kg"}, {"measurement": "selectivity ratio", "setting": "[5]", "value": 6.7}, {"measurement": "ED50", "setting": "Rattus norvegicus", "value": 2.6, "unit": "mg/kg"}, {"measurement": "TD50", "setting": "[9]", "value": "< 250", "unit": "mg/kg"}, {"measurement": "TD50", "setting": "[10]", "value": "> 125", "unit": "mg/kg"}]}, {"smiles": "CC(=O)NC(CN(C)C)C(=O)NCc1ccccc1", "note": "(centres undefined)", "values": [{"measurement": "TD50", "setting": "[1]", "value": "> 300", "unit": "mg/kg"}]}, {"smiles": "CC(=O)NC(CO)C(=O)NCc1ccccc1", "note": "(centres undefined)", "values": [{"measurement": "ED50", "setting": "Mus musculus [2]", "value": ">100 mg/kg and <300 mg/kg"}, {"measurement": "TD50", "setting": "[6]", "value": "< 300", "unit": "mg/kg"}]}, {"smiles": "CC(=O)NC(C)C(=O)NCc1ccccc1", "note": "(centres undefined)", "values": [{"measurement": "selectivity ratio", "setting": "[5]", "value": 5.9}, {"measurement": "ED50", "setting": "Rattus norvegicus", "value": 48, "unit": "mg/kg"}, {"measurement": "selectivity ratio", "setting": "[8]", "value": "> 21"}]}, {"smiles": "CC(=O)NC(CCl)C(=O)NCc1ccccc1", "note": "(centres undefined)", "values": [{"measurement": "ED50", "setting": "Mus musculus [2]; [11]", "value": 100, "unit": "mg/kg"}, {"measurement": "TD50", "setting": "Mus musculus [7]", "value": "< 300 mg/kg and > 100 mg/kg"}]}, {"smiles": "CCOCC(NC(C)=O)C(=O)NCc1ccccc1", "note": "(centres undefined)", "values": [{"measurement": "selectivity ratio", "setting": "[3]", "value": 4.6}, {"measurement": "TD50", "setting": "[1]", "value": 78, "unit": "mg/kg"}, {"measurement": "ED50", "setting": "Rattus norvegicus", "value": 19, "unit": "mg/kg"}, {"measurement": "selectivity ratio", "setting": "[8]", "value": "> 26"}]}, {"smiles": "COC[C@@H](NC(C)=O)C(=O)NCc1cccc(F)c1", "values": [{"measurement": "ED50", "setting": "Mus musculus [2]; [11]", "value": 6.9, "unit": "mg/kg"}, {"measurement": "selectivity ratio", "setting": "[5]", "value": 6.7}, {"measurement": "TD50", "setting": "[1]", "value": 46, "unit": "mg/kg"}, {"measurement": "ED50", "setting": "Rattus norvegicus", "value": 6.9, "unit": "mg/kg"}, {"measurement": "TD50", "setting": "[9]", "value": "> 400", "unit": "mg/kg"}, {"measurement": "selectivity ratio", "setting": "[8]", "value": "> 58"}]}, {"smiles": "O=C1NC(=O)C(c2ccccc2)(c2ccccc2)N1", "note": "[PHENYTOIN]", "values": [{"measurement": "ED50", "setting": "Mus musculus [2]; [11]", "value": 6.5, "unit": "mg/kg"}, {"measurement": "selectivity ratio", "setting": "[3]", "value": 6.6}, {"measurement": "ED50", "setting": "Rattus norvegicus", "value": 23, "unit": "mg/kg"}, {"measurement": "selectivity ratio", "setting": "[8]", "value": "> 22"}]}, {"smiles": "CC(=O)NC(CBr)C(=O)NCc1ccccc1", "note": "(centres undefined)", "values": [{"measurement": "TD50", "setting": "Mus musculus [7]", "value": "> 100 mg/kg and < 300 mg/kg"}]}]}
